Key:
Acetylcholinesterase = biological target: T1, Acetylcholinesterase (Mus musculus, UniProt P21836); test: Inhibition of mouse brain AChE after 1 hr by modified Ellman's colorimetric method
T1 sequence (P21836 whole entry): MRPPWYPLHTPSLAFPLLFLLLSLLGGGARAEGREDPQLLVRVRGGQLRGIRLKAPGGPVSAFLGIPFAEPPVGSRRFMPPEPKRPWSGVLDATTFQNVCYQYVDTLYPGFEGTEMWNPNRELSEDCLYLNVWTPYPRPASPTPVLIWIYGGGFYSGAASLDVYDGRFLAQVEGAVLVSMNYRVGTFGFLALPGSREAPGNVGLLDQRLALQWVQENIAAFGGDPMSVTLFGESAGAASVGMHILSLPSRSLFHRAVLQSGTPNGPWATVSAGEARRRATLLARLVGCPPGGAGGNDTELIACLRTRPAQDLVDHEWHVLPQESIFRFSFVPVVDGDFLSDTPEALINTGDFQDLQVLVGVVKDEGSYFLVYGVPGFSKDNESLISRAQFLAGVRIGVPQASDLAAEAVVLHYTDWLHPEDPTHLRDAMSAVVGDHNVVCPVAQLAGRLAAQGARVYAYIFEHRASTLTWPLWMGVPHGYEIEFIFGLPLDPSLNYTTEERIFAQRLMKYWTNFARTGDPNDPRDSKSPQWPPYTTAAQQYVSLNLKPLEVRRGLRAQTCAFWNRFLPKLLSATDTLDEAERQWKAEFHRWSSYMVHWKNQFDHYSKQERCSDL
Outline: (§1)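 Enzyme from mouse brain extract. Compounds preincubated with enzyme 1 h at 37 °C, then acetylthiocholine plus DTNB added. Absorbance read at 415 nm at 2 min intervals. Activity expressed as percent of DMSO solvent control. Seven concentrations tested. IC50 from nonlinear regression of sigmoidal dose–response, accepted only if r² ≥ 0.95. Mean of at least four independent measurements.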

Cholinesterase = Cholinesterase (Mus musculus, UniProt Q03311); test: Inhibition of mouse serum BChE after 1 hr by modified Ellman's colorimetric method
Outline: as §1, with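 “serum” for “brain”, “butyrylthiocholine” for “acetylthiocholine”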

Sequence of Cholinesterase (Q03311 whole entry): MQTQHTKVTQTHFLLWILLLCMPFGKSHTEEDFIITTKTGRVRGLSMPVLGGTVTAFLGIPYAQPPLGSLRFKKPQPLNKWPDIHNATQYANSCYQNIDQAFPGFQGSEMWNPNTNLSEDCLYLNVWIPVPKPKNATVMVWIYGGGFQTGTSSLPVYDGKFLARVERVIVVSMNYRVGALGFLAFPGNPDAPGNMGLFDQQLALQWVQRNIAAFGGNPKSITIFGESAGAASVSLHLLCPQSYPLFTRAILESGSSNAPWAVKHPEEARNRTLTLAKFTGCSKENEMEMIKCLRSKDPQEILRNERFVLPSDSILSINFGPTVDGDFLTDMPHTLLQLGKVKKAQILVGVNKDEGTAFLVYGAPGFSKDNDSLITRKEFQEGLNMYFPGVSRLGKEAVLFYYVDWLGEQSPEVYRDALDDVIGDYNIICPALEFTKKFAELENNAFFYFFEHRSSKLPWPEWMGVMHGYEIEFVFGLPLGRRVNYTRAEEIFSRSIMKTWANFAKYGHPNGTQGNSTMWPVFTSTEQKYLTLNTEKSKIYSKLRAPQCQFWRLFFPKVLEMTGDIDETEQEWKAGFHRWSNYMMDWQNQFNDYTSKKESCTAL

With `CNC(=O)Oc1ccc2c(c1)[C@]1(C)CCN(CCc3ccccc3)[C@@H]1N2C` the IC50 (Acetylcholinesterase) was 170 nM and the IC50 (Cholinesterase) was 10 nM.
`COc1ccc(NC(=O)Oc2ccc3c(c2)[C@]2(C)CCN(CCc4ccccc4)[C@@H]2N3C)cc1OC` showed an IC50 (Acetylcholinesterase) of 11000 nM and an IC50 (Cholinesterase) of 97 nM.
For `CN1c2ccc(OC(=O)Nc3ccc4c(c3)OCO4)cc2[C@]2(C)CCN(CCc3ccccc3)[C@H]12`, the IC50 (Acetylcholinesterase) was 1900 nM and the IC50 (Cholinesterase) was 100 nM.
`CN1c2ccc(OC(=O)Nc3ccc([N+](=O)[O-])cc3)cc2[C@]2(C)CCN(CCc3ccccc3)[C@H]12` showed an IC50 (Acetylcholinesterase) greater than 100000 nM and an IC50 (Cholinesterase) of 6700 nM.
For `CCCCCCOc1ccc(NC(=O)Oc2ccc3c(c2)[C@]2(C)CCN(CCc4ccccc4)[C@@H]2N3C)cc1`, the IC50 (Acetylcholinesterase) was greater than 100000 nM and the IC50 (Cholinesterase) was 1400 nM.
For `CN1c2ccc(OC(=O)Nc3ccc(C(C)(C)C)cc3)cc2[C@]2(C)CCN(CCc3ccccc3)[C@H]12`, the IC50 (Acetylcholinesterase) was 15000 nM and the IC50 (Cholinesterase) was 430 nM.
`CN1c2ccc(OC(=O)Nc3ccc(-c4ccccc4)cc3)cc2[C@]2(C)CCN(CCc3ccccc3)[C@H]12` showed an IC50 (Acetylcholinesterase) greater than 100000 nM and an IC50 (Cholinesterase) of 1100 nM.
`CN(C)c1ccc(NC(=O)Oc2ccc3c(c2)[C@]2(C)CCN(CCc4ccccc4)[C@@H]2N3C)cc1` was tested, and the IC50 (Acetylcholinesterase) was greater than 100000 nM and the IC50 (Cholinesterase) was 79 nM.
With `CNC(=O)Oc1ccc2c(c1)[C@]1(C)CCN(C)[C@@H]1N2C` [PHYSOSTIGMINE] the IC50 (Acetylcholinesterase) was 40 nM and the IC50 (Cholinesterase) was 280 nM.
`CN1c2ccc(OC(=O)Nc3ccc(Cl)cc3)cc2[C@]2(C)CCN(CCc3ccccc3)[C@H]12` gave an IC50 (Acetylcholinesterase) greater than 100000 nM and an IC50 (Cholinesterase) of 370 nM.
`CN1c2ccc(OC(=O)NCCc3ccccc3)cc2[C@]2(C)CCN(CCc3ccccc3)[C@H]12` showed an IC50 (Acetylcholinesterase) of 450 nM and an IC50 (Cholinesterase) of 16 nM.
`COc1ccc(NC(=O)Oc2ccc3c(c2)[C@]2(C)CCN(CCc4ccccc4)[C@@H]2N3C)cc1` gave an IC50 (Acetylcholinesterase) of 33000 nM and an IC50 (Cholinesterase) of 83 nM.
`CN1c2ccc(OC(=O)NCc3ccccc3)cc2[C@]2(C)CCN(CCc3ccccc3)[C@H]12` was tested, and the IC50 (Acetylcholinesterase) was 180 nM and the IC50 (Cholinesterase) was 6.6 nM.
Work on `CN1c2ccc(OC(=O)Nc3ccc4ccccc4c3)cc2[C@]2(C)CCN(CCc3ccccc3)[C@H]12` yielded an IC50 (Acetylcholinesterase) of 44000 nM and an IC50 (Cholinesterase) of 580 nM.
With `CN1c2ccc(OC(=O)NCC3CCCCC3)cc2[C@]2(C)CCN(CCc3ccccc3)[C@H]12` the IC50 (Acetylcholinesterase) was 2500 nM and the IC50 (Cholinesterase) was 1.8 nM.
`CN1c2ccc(OC(=O)Nc3ccc(Oc4ccccc4)cc3)cc2[C@]2(C)CCN(CCc3ccccc3)[C@H]12` gave an IC50 (Acetylcholinesterase) greater than 100000 nM and an IC50 (Cholinesterase) of 2000 nM.
Work on `CN1c2ccc(OC(=O)Nc3ccccc3)cc2[C@]2(C)CCN(CCc3ccccc3)[C@H]12` yielded an IC50 (Acetylcholinesterase) of 1600 nM and an IC50 (Cholinesterase) of 340 nM.
For `CCCCCCNC(=O)Oc1ccc2c(c1)[C@]1(C)CCN(CCc3ccccc3)[C@@H]1N2C`, the IC50 (Acetylcholinesterase) was 970 nM and the IC50 (Cholinesterase) was 14 nM.
In the case of `CC(=O)c1ccc(NC(=O)Oc2ccc3c(c2)[C@]2(C)CCN(CCc4ccccc4)[C@@H]2N3C)cc1`, the IC50 (Acetylcholinesterase) is reported as greater than 100000 nM and the IC50 (Cholinesterase) is reported as 5900 nM.
With `CCCCc1ccc(NC(=O)Oc2ccc3c(c2)[C@]2(C)CCN(CCc4ccccc4)[C@@H]2N3C)cc1` the IC50 (Acetylcholinesterase) was 48000 nM and the IC50 (Cholinesterase) was 980 nM.
With `CN1c2ccc(OC(=O)NC3CCCCC3)cc2[C@]2(C)CCN(CCc3ccccc3)[C@H]12` the IC50 (Acetylcholinesterase) was 5600 nM and the IC50 (Cholinesterase) was 22 nM.
`CC(C)c1ccc(NC(=O)Oc2ccc3c(c2)[C@]2(C)CCN(CCc4ccccc4)[C@@H]2N3C)cc1` [PHENETHYLCYMSERINE] gave an IC50 (Acetylcholinesterase) greater than 100000 nM and an IC50 (Cholinesterase) of 540 nM.
